Measurements: ChEMBL document CHEMBL4477197, “Antitumor Activity of Spicatoside A by Modulation of Autophagy and Apoptosis in Human Colorectal Cancer Cells” (J Nat Prod, 2016)
Calls of active or inactive are those of the source. The rule behind the calls is not given here.

Legend:
Mus musculus = experiment: Inhibition of Ki-67 expression in human HCT116 cells xenografted in BALB/c-nu mouse at 2.5 to 5 mg/kg, ip administered three times per week for 28 days measured post dosing by hematoxylin staining based inverted phase-contrast microscopy; format: functional, organism-based
Method in brief: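 Day-28 xenograft tumors were fixed in 4% paraformaldehyde, paraffin-embedded and serially sectioned. Sections were deparaffinized, rehydrated, antigen-retrieved and immunostained for Ki-67 with HRP detection, then counterstained with hematoxylin. Slides were viewed by inverted phase-contrast microscopy at 200×.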

HCT-116 [1] = experiment: Induction of apoptosis in human HCT116 cells assessed as upregulation of Bax levels at 10 to 30 uM after 48 hrs by Western blot analysis; format: functional, cell-based
HCT-116 [2] = experiment: Induction of autophagy in human HCT116 cells assessed as formation of acidic vesicular organelles at 20 uM after 24 hrs by acridine orange staining based assay relative to control; format: functional, cell-based
Method in brief: (§1)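 Cells were seeded at 1 × 10^5/well, grown 24 h, then treated 24 h with 20 μM compound, 2.5 nM bafilomycin A1, or both. They were stained with acridine orange (2 μg/mL) for 15 min and washed in DPBS. AO-positive cells were quantified by high-content imaging and expressed as an index versus vehicle. Triplicates.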

[3] = Inhibition of PI3K/Akt/mTOR in human HCT116 cells assessed as upregulation of PTEN at 10 to 30 uM after 24 hrs by Western blot analysis; format: cell-based
Method in brief: (§2)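 HCT116 cells (RPMI 1640, 10% FBS, 37 °C, 5% CO2) exposed to the compound for 24 h, then lysed in 2× SDS sample buffer with NaF and orthovanadate and boiled. BCA-normalised protein (10−30 μg) run on 6−15% SDS-PAGE and blotted to PVDF. Blocked in 5% BSA/PBS-Tween, probed for PI3K, PTEN, Akt and mTOR, and detected by ECL. Blots are representative of three determinations.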

HCT-116 [4] = experiment: Induction of autophagy in human HCT116 cells assessed as accumulation of LC3-2 at 20 uM after 24 hrs in presence of bafilomycin A1 by Western blot analysis; format: functional, cell-based
Method in brief: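 HCT116 cells were exposed 24 h to 20 μM compound, 2.5 nM bafilomycin A1, or both together. LC3-II was measured by Western blot with β-actin as internal standard. Blots are representative of three separate determinations.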

[5] = Inhibition of PI3K/Akt/mTOR in human HCT116 cells assessed as suppression of Akt phosphorylation at Ser473 at 10 to 30 uM after 24 hrs by Western blot analysis; format: cell-based; method in brief: as §2
HCT-116 [6] = experiment: Induction of beclin 1 cleavage in human HCT116 cells at 30 uM after 48 hrs in presence of caspase-8 inhibitor z-IETD-FMK by Western blot analysis; format: functional, cell-based
Method in brief: (§3)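 HCT116 cells were cultured 48 h with 30 μM compound, with or without 20 μM z-IETD-FMK. Lysates were made in SDS loading buffer and 10–30 μg protein was resolved by 6–15% SDS-PAGE and transferred to PVDF. Blots were probed for cleaved caspase-8, beclin 1, cleaved beclin 1 and LC3-II, and detected by ECL.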

HCT-116 [7] = experiment: Induction of apoptosis in human HCT116 cells assessed as downregulation of Bcl-2 levels at 10 to 30 uM after 48 hrs by Western blot analysis; format: functional, cell-based
HCT-116 [8] = experiment: Induction of autophagy in human HCT116 cells assessed as formation of acidic vesicular organelles at 20 uM after 24 hrs in presence of bafilomycin A1 by acridine orange staining based assay; format: functional, cell-based; method in brief: as §1
HCT-116 [9] = experiment: Increase in LC3-2 levels in human HCT116 cells at 30 uM after 48 hrs in presence of z-IETD-FMK by Western blot analysis; format: functional, cell-based; method in brief: as §3
[10] = Inhibition of PI3K/Akt/mTOR in human HCT116 cells assessed as downregulation of PI3K p85 at 10 to 30 uM after 24 hrs by Western blot analysis; format: cell-based; method in brief: as §2
[11] = Toxicity in BALB/c-nu mouse xenografted with human HCT116 cells assessed as change in body weight at 2.5 to 5 mg/kg, ip administered three times per week for 28 days measured during compound dosing relative to control; format: organism-based; details: in vivo, 672 h
Method in brief: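 Nude mice carried subcutaneous flank HCT116 implants (2 × 10^6 cells in 200 μL medium). At about 200 mm3 they were randomised into groups of five. Compound at 2.5 or 5 mg/kg in saline with 0.5% Tween 80 was given ip three times weekly for 4 weeks; controls received vehicle. Body weight was monitored throughout for toxicity.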

HCT-116 [12] = experiment: Induction of apoptosis in human HCT116 cells assessed as PARP cleavage at 30 uM after 24 hrs in presence of autophagy inhibitor 3-MA by Western blot analysis; format: functional, cell-based
Method in brief: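 HCT116 cells were pretreated 1 h with 2 mM 3-MA, then given 30 μM compound for a further 24 h. Whole-cell lysates were immunoblotted for LC3-II and cleaved PARP, with β-actin as loading standard and ECL detection. Blots are representative of three separate determinations.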

HCT-116 [13] = experiment: Induction of apoptosis in human HCT116 cells at 10 uM after 48 hrs by Annexin V-FITC/propidium iodide staining based flow cytometry; format: functional
Method in brief: (§4)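 HCT116 cells were treated 48 h, then resuspended in binding buffer at 1 × 10^6 cells/mL. They were stained with annexin V-FITC and PI for 20 min at room temperature in the dark, diluted and analyzed immediately by flow cytometry for annexin V-positive cells. n = 3.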

MRC5 = experiment: Antiproliferative activity against human MRC5 cells after 24 to 72 hrs by SRB assay; format: cell-based
Method in brief: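 Cells from ATCC were grown at 37 °C in 5% CO2, in RPMI 1640 (A549, HCT116, SNU-638) or DMEM (MDA-MB-231, SK-HEP-1, MRC5) with 10% FBS. They were seeded at 6 × 10^3 cells/well for 24 h, then exposed for 72 h. Cells were TCA-fixed, stained with 0.4% SRB, and read at 515 nm against day-zero plates. IC50 came from nonlinear regression, as means ± SD.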

[14] = Inhibition of PI3K/Akt/mTOR in human HCT116 cells assessed as downregulation of PI3K p101 at 10 to 30 uM after 24 hrs by Western blot analysis; format: cell-based
Method in brief: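 HCT116 cells were lysed after 24 h with the indicated concentrations. PI3K, PTEN, Akt and mTOR were immunoblotted (SDS-PAGE, PVDF, 5% BSA block, ECL).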

HCT-116 [15] = experiment: Induction of apoptosis in human HCT116 cells at 30 uM after 48 hrs by Annexin V-FITC/propidium iodide staining based flow cytometry; format: functional; method in brief: as §4
HCT-116 [16] = experiment: Induction of apoptosis in human HCT116 cells at 20 uM after 48 hrs by Annexin V-FITC/propidium iodide staining based flow cytometry; format: functional; method in brief: as §4
HCT-116 [17] = experiment: Antitumor activity against human HCT116 cells xenografted in BALB/c-nu mouse assessed as inhibition of tumor volume at 2.5 mg/kg, ip administered three times per week for 28 days measured every 3 to 4 days of dosing relative to control; format: functional; details: HCT-116, ip
Method in brief: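 HCT116 cells (2 × 106 in 200 μL medium) injected subcutaneously into the right flank of nude mice; at ~200 mm3, mice randomized into groups of five. Compound at 2.5 or 5 mg/kg, dissolved in normal saline with 0.5% Tween 80, given ip three times weekly for 28 days; vehicle controls got equal volume. Tumor volume measured by caliper every 3–4 days.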

C[C@H]1CC[C@@]2(OC1)O[C@H]1C[C@H]3[C@@H]4CC=C5C[C@@H](O)C[C@@H](O[C@@H]6O[C@H](C)[C@H](O)[C@H](O[C@@H]7OC[C@@H](O)[C@H](O)[C@H]7O)[C@H]6O[C@@H]6O[C@H](CO)[C@@H](O)[C@H](O)[C@H]6O)[C@]5(C)[C@H]4CC[C@]3(C)[C@H]1[C@@H]2C
inhibition (Mus musculus): Active | Activity (HCT-116 [1]): Active | Activity (HCT-116 [2]): Active | inhibition [3]: Active | Activity (HCT-116 [4]): Active | inhibition [5]: Active | Activity (HCT-116 [6]): inactive | Activity (HCT-116 [7]): Active | Activity (HCT-116 [8]): inactive | Activity (HCT-116 [9]): Active | inhibition [10]: Active | Activity [11]: Non-Toxic | Activity (HCT-116 [12]): Active | Activity (HCT-116 [13]): 13.42% | IC50 (MRC5): 82 µM | inhibition [14]: Active | Activity (HCT-116 [15]): 24.58% | Activity (HCT-116 [16]): 18.58% | inhibition in vivo at 2.5 mg/kg (HCT-116 [17]): 38.8%
